Legend:
[1] = target: Delta-type opioid receptor (Rattus norvegicus, UniProt P33533); assay: Displacement of [3H]deltorphin 2 from delta opioid receptor in Wistar rat brain after 45 mins
Summary of the method: (§1)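 Radioligand binding on a crude membrane fraction of Wistar rat forebrain.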

[2] = Stability in rat brain assessed as half life; format: ADME, tissue-based
Summary of the method: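 Peptides incubated in rat brain homogenate lacking cerebellum. Digestion mixtures analysed by RP-HPLC; velocity constants and half-lives calculated assuming pseudo-first-order kinetics.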

Mu-type opioid receptor [3] = target: Mu-type opioid receptor (Rattus norvegicus, UniProt P33535); assay: Displacement of [3H]DAMGO from mu opioid receptor in Wistar rat brain after 45 mins; summary of the method: as §1
Mu-type opioid receptor (Rattus norvegicus, UniProt P33535), sequence (P33535 whole entry): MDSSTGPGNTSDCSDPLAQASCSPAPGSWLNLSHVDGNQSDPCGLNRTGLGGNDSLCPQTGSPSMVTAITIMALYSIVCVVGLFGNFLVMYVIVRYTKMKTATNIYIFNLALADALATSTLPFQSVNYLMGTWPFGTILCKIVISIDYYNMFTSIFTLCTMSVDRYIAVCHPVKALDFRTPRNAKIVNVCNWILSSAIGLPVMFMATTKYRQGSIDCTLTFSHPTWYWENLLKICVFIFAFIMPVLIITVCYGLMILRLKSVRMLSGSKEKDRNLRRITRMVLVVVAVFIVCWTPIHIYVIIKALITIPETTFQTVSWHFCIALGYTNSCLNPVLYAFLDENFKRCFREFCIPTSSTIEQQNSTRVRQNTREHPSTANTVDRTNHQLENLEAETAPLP

[4] = target: Mu-type opioid receptor (Rattus norvegicus) (UniProt P33535); assay: Agonist activity at mu opioid receptor in rat brain assessed as maximal stimulation of [35S]GTP-gamma-S binding relative to basal level; format: functional, tissue-based
Mu-type opioid receptor (Rattus norvegicus), sequence (P33535 whole entry): as above
Summary of the method: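 [35S]GTPγS binding in rat brain membrane fractions, reversal tested with naloxone 1 µM.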

[5] = target: Mu-type opioid receptor (Rattus norvegicus) (UniProt P33535); settings: Brain
[6] = target: Mu-type opioid receptor (Homo sapiens) (UniProt P35372); settings: CHO
Mu-type opioid receptor (Homo sapiens), sequence (P35372 whole entry): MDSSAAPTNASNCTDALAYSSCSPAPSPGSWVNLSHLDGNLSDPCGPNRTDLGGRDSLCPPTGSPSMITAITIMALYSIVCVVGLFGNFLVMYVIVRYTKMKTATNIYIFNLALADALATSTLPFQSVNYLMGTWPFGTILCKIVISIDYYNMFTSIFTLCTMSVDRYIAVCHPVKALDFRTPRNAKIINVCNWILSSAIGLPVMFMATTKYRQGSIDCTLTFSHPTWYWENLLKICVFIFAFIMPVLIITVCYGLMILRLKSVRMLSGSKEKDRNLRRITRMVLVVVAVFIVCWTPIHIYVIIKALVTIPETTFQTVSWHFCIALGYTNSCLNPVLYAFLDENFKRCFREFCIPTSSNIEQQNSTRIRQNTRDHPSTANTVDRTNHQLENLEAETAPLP

Mu-type opioid receptor [7] = target: Mu-type opioid receptor (Mus musculus, UniProt P42866); assay: Agonist activity at mu opioid receptor in NMRI mouse vas deferens assessed as inhibition of electrically-stimulated muscle contraction; format: functional, tissue-based
Mu-type opioid receptor (Mus musculus, UniProt P42866), sequence (P42866 whole entry): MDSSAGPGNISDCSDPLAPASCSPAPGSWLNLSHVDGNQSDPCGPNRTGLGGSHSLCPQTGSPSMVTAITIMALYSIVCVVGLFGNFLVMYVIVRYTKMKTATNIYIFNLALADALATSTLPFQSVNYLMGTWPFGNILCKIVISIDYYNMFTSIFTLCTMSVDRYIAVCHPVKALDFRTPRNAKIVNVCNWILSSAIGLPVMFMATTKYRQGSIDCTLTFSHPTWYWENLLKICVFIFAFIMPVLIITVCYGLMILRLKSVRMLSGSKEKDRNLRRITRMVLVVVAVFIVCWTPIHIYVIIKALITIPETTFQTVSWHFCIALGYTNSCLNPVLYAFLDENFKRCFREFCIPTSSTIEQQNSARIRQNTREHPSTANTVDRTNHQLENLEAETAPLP
Summary of the method: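 Mouse vas deferens preparation; agonist potency. Values are means ± S.E.M of 3–7 independent duplicate experiments.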

Delta-type opioid receptor, sequence (P33533 whole entry): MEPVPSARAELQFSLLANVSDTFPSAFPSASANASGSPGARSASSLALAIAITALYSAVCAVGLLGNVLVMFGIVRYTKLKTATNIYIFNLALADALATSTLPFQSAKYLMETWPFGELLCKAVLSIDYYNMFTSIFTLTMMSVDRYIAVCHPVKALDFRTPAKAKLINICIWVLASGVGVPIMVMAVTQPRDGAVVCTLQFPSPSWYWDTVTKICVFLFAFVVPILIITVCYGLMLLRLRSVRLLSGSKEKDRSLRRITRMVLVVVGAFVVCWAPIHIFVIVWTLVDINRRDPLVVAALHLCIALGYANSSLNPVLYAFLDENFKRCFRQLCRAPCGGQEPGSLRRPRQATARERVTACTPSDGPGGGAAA

Structure (SMILES)	Ki [1]	half-life [2]	Ki (Mu-type opioid receptor [3])	Emax [4]	Log10ED50 [5]	Log10ED50 [6]	IC50 (Mu-type opioid receptor [7])
NC(=O)[C@H](Cc1ccccc1)NC(=O)CN1Cc2ccccc2C[C@@]2(CCCN2C(=O)[C@@H](N)Cc2ccc(O)cc2)C1=O	2.31 nM	> 24 h	8.73 nM	–	–	–	–
NC(=O)[C@H](Cc1ccccc1)NC(=O)CN1Cc2ccccc2C[C@H](NC(=O)[C@@H](N)Cc2ccc(O)cc2)C1=O	0.778 nM	0.0117 h	0.373 nM	–	–	–	–
C[C@@H](NC(=O)[C@@H](N)Cc1ccc(O)cc1)C(=O)NCC(=O)N(C)[C@@H](Cc1ccccc1)C(=O)NCCO	–	–	–	169%	–	–	–
NC(=O)[C@H](Cc1ccccc1)NC(=O)CN1Cc2ccccc2C[C@]2(CCCN2C(=O)[C@@H](N)Cc2ccc(O)cc2)C1=O	> 10 nM	> 24 h	0.0293 nM	134%	6.74	6.88	49.8 nM
NC(=O)[C@H](Cc1ccccc1)NC(=O)CN1Cc2ccccc2C[C@@H](NC(=O)[C@@H](N)Cc2ccc(O)cc2)C1=O	2.96 nM	3.3 h	2.25 nM	–	–	–	–
NC(=O)[C@H](Cc1ccccc1)NC(=O)[C@H](Cc1ccccc1)NC(=O)[C@@H]1CCCN1C(=O)[C@@H](N)Cc1ccc(O)cc1 [ENDOMORPHIN 2]	–	0.0633 h	–	–	–	–	–
CN1CC[C@]23c4c5ccc(O)c4O[C@H]2[C@@H](O)C=C[C@H]3[C@H]1C5	–	–	–	134%	–	–	–

— ChEMBL document CHEMBL1140695, “Endomorphin-2 with a beta-turn backbone constraint retains the potent micro-opioid receptor agonist properties” (J Med Chem, 2008)
